pKi: −log10 of the molar value. “And” between values parts separate entries of the source, which are not always exact repeats. Equal entries are not always repeated.
Experiments:
[1] = molecular target: T1, 5-hydroxytryptamine receptor 1A (Homo sapiens, UniProt P08908); assay: Displacement of [3H]-8-OH-DPAT from human 5-HT1A receptor expressed in HEK293 cell membranes assessed as inhibition constant incubated for 1 hr by Microbeta plate reader based analysis; set-up: species or system Membrane
T1 sequence (P08908 whole entry): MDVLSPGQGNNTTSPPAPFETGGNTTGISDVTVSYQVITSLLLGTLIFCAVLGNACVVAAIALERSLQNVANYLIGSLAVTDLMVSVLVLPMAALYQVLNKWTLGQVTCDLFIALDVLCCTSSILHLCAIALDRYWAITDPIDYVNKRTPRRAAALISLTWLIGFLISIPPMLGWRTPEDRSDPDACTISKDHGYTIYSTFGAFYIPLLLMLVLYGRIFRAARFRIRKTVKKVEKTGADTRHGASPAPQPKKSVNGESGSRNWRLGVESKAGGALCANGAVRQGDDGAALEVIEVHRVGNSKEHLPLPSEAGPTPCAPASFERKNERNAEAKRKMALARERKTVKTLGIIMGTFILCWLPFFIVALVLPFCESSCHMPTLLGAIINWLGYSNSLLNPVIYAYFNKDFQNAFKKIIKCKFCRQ

[2] = molecular target: 5-hydroxytryptamine receptor 2A (Homo sapiens, UniProt P28223); assay: Displacement of [3H]-ketanserin from human 5-HT2A receptor expressed in HEK293 cell membranes assessed as inhibition constant incubated for 1 hr by Microbeta plate reader based analysis; set-up: species or system Membrane
[3] = molecular target: 5-hydroxytryptamine receptor 7 (Homo sapiens, UniProt P34969); assay: Displacement of [3H]-5-CT from human 5-HT7 receptor expressed in HEK293 cell membranes assessed as inhibition constant incubated for 1 hr by Microbeta plate reader based analysis; set-up: species or system Membrane
D(2) dopamine receptor = D(2) dopamine receptor (Homo sapiens, UniProt P14416); assay: Displacement of [3H]-raclopride from human D2 receptor expressed in HEK293 cell membranes assessed as inhibition constant incubated for 1 hr by Microbeta plate reader based analysis; set-up: species or system Membrane
[4] = Aqueous solubility of compound at 10 mg boiled for 5 mins and incubated overnight by UV spectroscopy; assay type: physicochemical; settings: aqueous medium
[5] = Permeability of compound at 200 uM incubated for 5 hrs by PAMPA assay; assay type: ADME; settings: read-out: permeability
HepG2 = assay: Cytotoxicity against human HepG2 cells assessed as reduction in cell viability at 100 uM incubated for 72 hrs by MTS assay; assay type: toxicity, cell-based; settings: hepg2, 72 h
Summary of the method: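 HepG2 hepatoma cells exposed 72 h to compounds at 1, 10, 50 and 100 μM; doxorubicin 1 μM as positive control, 1% DMSO in growth medium as negative control. Viability read by MTS assay, absorbance 490 nm.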

[6] = Effect on Wistar rat memory assessed as total exploratory time in T2 session at 0.1 mg/kg, ip measured after 60 mins by novel object recognition test (reference value: 31.86 +/- 2.15 sec); assay type: toxicity, organism-based; settings: in vivo, 1 h
Summary of the method: (§1)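 Rats given compound i.p. (2 mL/kg; vehicle 1% Tween 80) 60 min before T1 familiarization phase, without MK-801; doses 0.1–3 mg/kg. T2 recognition session 3 min; discrimination index (EB − EA)/(EA + EB) and total exploration time of both objects recorded; n = 6–8; mean ± SEM, one-way ANOVA/Bonferroni.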

[7] = Effect on Wistar rat memory assessed as total exploratory time in T2 session at 0.3 mg/kg, ip measured after 60 mins by novel object recognition test (reference value: 31.86 +/- 2.15 sec); assay type: toxicity, organism-based; settings: in vivo, 1 h; summary of the method: as §1
[8] = Effect on Wistar rat memory assessed as total exploratory time in T2 session at 1 mg/kg, ip measured after 60 mins by novel object recognition test (reference value: 31.86 +/- 2.15 sec); assay type: toxicity, organism-based; settings: in vivo, 1 h; summary of the method: as §1
[9] = Effect on Wistar rat memory assessed as total exploratory time in T2 session at 3 mg/kg, ip measured after 60 mins by novel object recognition test (reference value: 31.86 +/- 2.15 sec); assay type: toxicity, organism-based; settings: in vivo, 1 h; summary of the method: as §1
Rattus norvegicus [10] = assay: Reversal of MK-801 induced memory impairment in Wistar rat assessed as total exploratory time at 0.1 mg/kg, ip pretreated for 30 mins followed by MK-801 administration and measured after 30 mins by novel object recognition test (reference value: 39.29 +/- 3.44 sec); assay type: functional; settings: time 60 min, 1 h
Rattus norvegicus [11] = assay: Reversal of MK-801 induced memory impairment in Wistar rat assessed as total exploratory time at 0.3 mg/kg, ip pretreated for 30 mins followed by MK-801 administration and measured after 30 mins by novel object recognition test (reference value: 39.29 +/- 3.44 sec); assay type: functional; settings: time 60 min, 1 h
Rattus norvegicus [12] = assay: Reversal of MK-801 induced memory impairment in Wistar rat assessed as total exploratory time at 1 mg/kg, ip pretreated for 30 mins followed by MK-801 administration and measured after 30 mins by novel object recognition test (reference value: 39.29 +/- 3.44 sec); assay type: functional; settings: time 60 min
Rattus norvegicus [13] = assay: Reversal of MK-801 induced memory impairment in Wistar rat assessed as total exploratory time at 3 mg/kg, ip pretreated for 30 mins followed by MK-801 administration and measured after 30 mins by novel object recognition test (reference value: 39.29 +/- 3.44 sec); assay type: functional; settings: time 60 min, 1 h
[14] = Metabolic stability at phase II in rat liver microsomes assessed as compound remaining at 50 uM preincubated for 5 mins followed by UDPGA and NADPH addition and measured after 1 hr by LC-MS analysis; assay type: ADME, Microsome; settings: time 65 min, read-out: Stability

Sequence of 5-hydroxytryptamine receptor 2A (P28223 whole entry): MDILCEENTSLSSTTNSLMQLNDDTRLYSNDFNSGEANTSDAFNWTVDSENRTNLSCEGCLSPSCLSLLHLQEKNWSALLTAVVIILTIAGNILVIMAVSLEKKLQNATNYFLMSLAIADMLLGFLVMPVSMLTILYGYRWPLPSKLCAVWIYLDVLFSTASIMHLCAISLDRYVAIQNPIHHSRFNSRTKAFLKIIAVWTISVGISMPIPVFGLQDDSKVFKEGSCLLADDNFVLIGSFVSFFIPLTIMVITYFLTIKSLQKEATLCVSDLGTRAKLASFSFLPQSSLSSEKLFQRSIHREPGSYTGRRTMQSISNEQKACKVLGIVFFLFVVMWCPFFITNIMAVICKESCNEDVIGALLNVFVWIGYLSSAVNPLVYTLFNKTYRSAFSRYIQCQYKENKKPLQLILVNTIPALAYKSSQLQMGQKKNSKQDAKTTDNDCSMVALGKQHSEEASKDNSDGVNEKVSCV
Sequence of D(2) dopamine receptor (P14416 whole entry): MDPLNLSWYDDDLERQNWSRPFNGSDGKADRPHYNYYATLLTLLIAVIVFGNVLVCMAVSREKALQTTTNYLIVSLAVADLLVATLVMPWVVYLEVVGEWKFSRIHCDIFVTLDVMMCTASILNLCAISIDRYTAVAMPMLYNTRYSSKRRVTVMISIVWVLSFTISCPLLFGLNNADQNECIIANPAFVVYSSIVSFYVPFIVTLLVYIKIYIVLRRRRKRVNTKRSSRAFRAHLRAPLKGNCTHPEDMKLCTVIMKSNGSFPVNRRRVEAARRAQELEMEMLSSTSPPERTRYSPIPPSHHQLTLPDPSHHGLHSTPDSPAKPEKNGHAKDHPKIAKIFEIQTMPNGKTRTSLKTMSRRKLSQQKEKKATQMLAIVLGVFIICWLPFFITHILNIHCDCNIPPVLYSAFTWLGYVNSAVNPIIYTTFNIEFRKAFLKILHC
Sequence of 5-hydroxytryptamine receptor 7 (P34969 whole entry): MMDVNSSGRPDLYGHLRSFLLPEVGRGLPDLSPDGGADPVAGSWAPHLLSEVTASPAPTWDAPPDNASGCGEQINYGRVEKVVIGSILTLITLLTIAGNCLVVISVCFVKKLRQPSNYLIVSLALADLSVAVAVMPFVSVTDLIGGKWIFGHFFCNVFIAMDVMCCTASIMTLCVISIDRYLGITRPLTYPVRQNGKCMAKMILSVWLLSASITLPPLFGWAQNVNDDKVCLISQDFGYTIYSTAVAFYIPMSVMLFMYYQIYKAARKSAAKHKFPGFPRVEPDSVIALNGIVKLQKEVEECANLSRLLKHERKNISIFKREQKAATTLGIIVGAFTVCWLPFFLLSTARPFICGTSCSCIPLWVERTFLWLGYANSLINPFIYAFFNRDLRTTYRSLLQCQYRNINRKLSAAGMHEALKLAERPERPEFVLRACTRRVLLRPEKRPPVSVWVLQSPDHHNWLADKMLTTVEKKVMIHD

pKi [1]: 5.52 | pKi [2]: 6.24 | pKi [3]: 4.94 | pKi (D(2) dopamine receptor): 5.79 | solubility at 5 min [4]: 79 µg/mL and 217 µM | Papp at 5 h, 200 µM [5]: 20.6 ×10⁻⁶ cm/s | remaining at 1 h, 50 µM [14]: 82.6%
SMILES: CCC(Oc1cc(F)ccc1F)c1nc(N)nc(N2CCN(C)CC2)n1 (stereo unspecified)
Activity (HepG2): Non-Toxic | Time [6]: 38.29 s | Time [7]: 34.63 s | Time [8]: 39.38 s | Time [9]: 31.63 s | Time (Rattus norvegicus [10]): 33.25 s | Time (Rattus norvegicus [11]): 31 s | Time (Rattus norvegicus [12]): 32.57 s | Time (Rattus norvegicus [13]): 27.75 s

Source: ChEMBL document CHEMBL5634098, “Hydrophobicity modulation via the substituents at positions 2 and 4 of 1,3,5-triazine to enhance therapeutic ability against Alzheimer's disease for potent serotonin 5-HT6R agents” (Eur J Med Chem, 2023)
